Where two headings read alike, the source gives them in different places.
What was measured:
[1] = clinical; cited from earlier work
[2] = Plasma protein binding by rapid equilibrium dialysis; assay type: in vitro ADME; settings: BALB/c, mouse
Procedure, shortened: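 Rapid equilibrium dialysis: freshly spiked BALB/c mouse plasma against PBS, 37 °C for 24 h. Test compound at 300–100,000 ng/mL with <0.1% final organic solvent, triplicate. Fraction unbound in plasma determined from chamber concentrations.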

[3] = assay type: in vivo, BALB/c mice; settings: for clearance: CL
[4] = tested on: breast cancer resistance protein (Bcrp/Abcg2); settings: on the BBB; cited from earlier work
[5] = tested on: P-glycoprotein (P-gp/Mdr1); settings: on the BBB; cited from earlier work
[6] = BALB/c, mouse, bone marrow, iv, 20 mg/kg
[7] = BALB/c, mouse, brain, iv, 20 mg/kg
[8] = BALB/c, mouse, draining lymph node, iv, 20 mg/kg
[9] = BALB/c, mouse, esophagus, iv, 20 mg/kg
[10] = BALB/c, mouse, fat, iv, 20 mg/kg
[11] = BALB/c, mouse, heart, iv, 20 mg/kg
[12] = BALB/c, mouse, kidney, iv, 20 mg/kg
[13] = BALB/c, mouse, liver, iv, 20 mg/kg
[14] = BALB/c, mouse, lung, iv, 20 mg/kg
[15] = BALB/c, mouse, non-draining lymph node, iv, 20 mg/kg
[16] = BALB/c, mouse, plasma, iv, 20 mg/kg
[17] = BALB/c, mouse, red blood cells (RBC), iv, 20 mg/kg
[18] = BALB/c, mouse, skeletal muscle, iv, 20 mg/kg
[19] = BALB/c, mouse, small intestine, iv, 20 mg/kg
[20] = BALB/c, mouse, spinal cord, iv, 20 mg/kg
[21] = BALB/c, mouse, spleen, iv, 20 mg/kg
[22] = BALB/c, mouse, thymus, iv, 20 mg/kg
[23] = BALB/c, mouse, tumor (CT26), iv, 20 mg/kg
[24] = plasma, 20 mg/kg IV-ext, tumor-bearing mice
[25] = unchanged drug, 20 mg/kg IV-ext, tumor-bearing mice

fraction unbound at 24 h, 300 ng/mL [2]: 0.028
fraction unbound at 24 h, 100000 ng/mL [2]: 0.0427
AUC(0-inf) [3, 6]: 1110 µg·h/mL
Cmax [3, 6]: 164 µg/mL
Kp [3, 6]: 74.5
Tmax [3, 6]: 60 min
AUC(0-t) ([3]; BALB/c, mouse, bone marrow, iv, 20 mg/kg, AUC0-t, 20 mg/kg IV, 0–1440 min): 1060 µg·h/mL
AUC(0-inf) [3, 7]: 4.52 µg·h/mL
Cmax [3, 7]: 0.627 µg/mL
Kp [3, 7]: 0.297
Tmax [3, 7]: 15 min
AUC(0-t) ([3]; BALB/c, mouse, brain, iv, 20 mg/kg, AUC0-t, 20 mg/kg IV, 0–1440 min): 4.23 µg·h/mL
AUC(0-inf) [3, 8]: 87 µg·h/mL
Cmax [3, 8]: 12.9 µg/mL
Kp [3, 8]: 5.7
Tmax [3, 8]: 60 min
AUC(0-t) ([3]; BALB/c, mouse, draining lymph node, iv, 20 mg/kg, AUC0-t, 20 mg/kg IV, 0–1440 min): 80.3 µg·h/mL
AUC(0-inf) [3, 9]: 46.7 µg·h/mL
Cmax [3, 9]: 12.1 µg/mL
Kp [3, 9]: 3.07
Tmax [3, 9]: 30 min
AUC(0-t) ([3]; BALB/c, mouse, esophagus, iv, 20 mg/kg, AUC0-t, 20 mg/kg IV, 0–1440 min): 43.6 µg·h/mL
AUC(0-inf) [3, 10]: 25.2 µg·h/mL
Cmax [3, 10]: 4.28 µg/mL
Kp [3, 10]: 1.59
Tmax [3, 10]: 5 min
AUC(0-t) ([3]; BALB/c, mouse, fat, iv, 20 mg/kg, AUC0-t, 20 mg/kg IV, 0–1440 min): 22.6 µg·h/mL
AUC(0-inf) [3, 11]: 86.5 µg·h/mL
Cmax [3, 11]: 31.6 µg/mL
Kp [3, 11]: 5.64
Tmax [3, 11]: 5 min
AUC(0-t) ([3]; BALB/c, mouse, heart, iv, 20 mg/kg, AUC0-t, 20 mg/kg IV, 0–1440 min): 81.2 µg·h/mL
AUC(0-inf) [3, 12]: 873 µg·h/mL
Cmax [3, 12]: 117 µg/mL
Kp [3, 12]: 57.7
Tmax [3, 12]: 5 min
AUC(0-t) ([3]; BALB/c, mouse, kidney, iv, 20 mg/kg, AUC0-t, 20 mg/kg IV, 0–1440 min): 821 µg·h/mL
AUC(0-inf) [3, 13]: 387 µg·h/mL
Cmax [3, 13]: 79.8 µg/mL
Kp [3, 13]: 25.5
Tmax [3, 13]: 5 min
AUC(0-t) ([3]; BALB/c, mouse, liver, iv, 20 mg/kg, AUC0-t, 20 mg/kg IV, 0–1440 min): 363 µg·h/mL
AUC(0-inf) [3, 14]: 216 µg·h/mL
Cmax [3, 14]: 45.2 µg/mL
Kp [3, 14]: 13.9
Tmax [3, 14]: 5 min
AUC(0-t) ([3]; BALB/c, mouse, lung, iv, 20 mg/kg, AUC0-t, 20 mg/kg IV, 0–1440 min): 198 µg·h/mL
AUC(0-inf) [3, 15]: 116 µg·h/mL
Cmax [3, 15]: 20.7 µg/mL
Kp [3, 15]: 7.79
Tmax [3, 15]: 30 min
AUC(0-t) ([3]; BALB/c, mouse, non-draining lymph node, iv, 20 mg/kg, AUC0-t, 20 mg/kg IV, 0–1440 min): 111 µg·h/mL
AUC(0-inf) [3, 16]: 15.1 µg·h/mL
Cmax [3, 16]: 13.3 µg/mL
Kp [3, 16]: 1
Tmax [3, 16]: 5 min
Vd [3, 16]: 11.7 L/kg
half-life [3, 16]: 367 min
AUC(0-t) ([3]; BALB/c, mouse, plasma, iv, 20 mg/kg, AUC0-t, 20 mg/kg IV-ext, tumor-bearing mice): 14.2 µg·h/mL
AUC(0-t) ([3]; BALB/c, mouse, plasma, iv, 20 mg/kg, AUC0-t, 20 mg/kg IV, 0–1440 min): 14.2 µg·h/mL
AUC(0-t) ([3]; BALB/c, mouse, plasma, iv, 20 mg/kg, AUC0–360, plasma, 20 mg/kg IV-ext, tumor-bearing mice): 9.85 µg·h/mL
clearance ([3]; BALB/c, mouse, plasma, iv, 20 mg/kg, calculated using AUC0-∞, 20 mg/kg IV-ext, tumor-bearing mice): 1.33 L/h/kg
clearance ([3]; BALB/c, mouse, plasma, iv, 20 mg/kg, calculated using AUC0–360, 20 mg/kg IV-ext, tumor-bearing mice): 2.03 L/h/kg
AUC(0-inf) [3, 17]: 5.87 µg·h/mL
Cmax [3, 17]: 1.69 µg/mL
Kp [3, 17]: 0.389
Tmax [3, 17]: 5 min
AUC(0-t) ([3]; BALB/c, mouse, red blood cells (RBC), iv, 20 mg/kg, AUC0-t, RBC, 20 mg/kg IV, 0–1440 min): 5.53 µg·h/mL
AUC(0-inf) [3, 18]: 41.7 µg·h/mL
Cmax [3, 18]: 9.95 µg/mL
Kp [3, 18]: 2.77
Tmax [3, 18]: 15 min
AUC(0-t) ([3]; BALB/c, mouse, skeletal muscle, iv, 20 mg/kg, AUC0-t, Sk. Muscle, 20 mg/kg IV, 0–1440 min): 39.4 µg·h/mL
AUC(0-inf) [3, 19]: 209 µg·h/mL
Cmax [3, 19]: 31.3 µg/mL
Kp [3, 19]: 12.7
Tmax [3, 19]: 15 min
AUC(0-t) ([3]; BALB/c, mouse, small intestine, iv, 20 mg/kg, AUC0-t, 20 mg/kg IV, 0–1440 min): 181 µg·h/mL
AUC(0-inf) [3, 20]: 2.15 µg·h/mL
Cmax [3, 20]: 0.307 µg/mL
Kp [3, 20]: 0.14
Tmax [3, 20]: 15 min
AUC(0-t) ([3]; BALB/c, mouse, spinal cord, iv, 20 mg/kg, AUC0-t, 20 mg/kg IV, 0–1440 min): 2 µg·h/mL
AUC(0-inf) [3, 21]: 306 µg·h/mL
Cmax [3, 21]: 39 µg/mL
Kp [3, 21]: 20.6
Tmax [3, 21]: 120 min
AUC(0-t) ([3]; BALB/c, mouse, spleen, iv, 20 mg/kg, AUC0-t, 20 mg/kg IV, 0–1440 min): 293 µg·h/mL
AUC(0-inf) [3, 22]: 92.9 µg·h/mL
Cmax [3, 22]: 13.5 µg/mL
Kp [3, 22]: 5.94
Tmax [3, 22]: 30 min
AUC(0-t) ([3]; BALB/c, mouse, thymus, iv, 20 mg/kg, AUC0-t, 20 mg/kg IV, 0–1440 min): 84.5 µg·h/mL
Kp ([3]; BALB/c, mouse, tumor (CT26), intravenous, 20 mg/kg): 8.68
AUC(0-inf) [3, 23]: 140 µg·h/mL
Cmax [3, 23]: 13.1 µg/mL
Tmax [3, 23]: 60 min
AUC(0-t) ([3]; BALB/c, mouse, tumor (CT26), iv, 20 mg/kg, AUC0-t, 20 mg/kg IV, 0–1440 min): 124 µg·h/mL
Cmax ([3]; Plasma, 20 mg/kg IV, observed, mean (SD)): 13.3 (4.91) μg/mL
AUC0-∞ ([3]; plasma, 20 mg/kg IV): 906 µg·min/mL
Tmax ([3]; plasma, 20 mg/kg IV): 5 min
AUC0-t/dose [3, 24]: 42.7
AUC0-∞ /dose [3, 24]: 45.3
AUC0–360/dose [3, 24]: 29.6
AUCextrap [3, 24]: 5.75%
Tlast [3, 24]: 1440 min
0–24 h feces [3, 25]: 4.13 % dose
0–24 h urine [3, 25]: 48.4 % dose
Structure (SMILES): CNCc1ccc(-c2cc(-c3nc(-c4ccc(S(=O)(=O)C(C)C)cc4)cnc3N)on2)cc1 [berzosertib]
dose up to which plasma PK is dose-proportionate [1]: up to 240 mg/m^2
efflux transporter substrate [4]: substrate
efflux transporter substrate [5]: substrate
